Source: ChEMBL document CHEMBL3739387, “Discovery and SAR of Novel and Selective Inhibitors of Urokinase Plasminogen Activator (uPA) with an Imidazo[1,2-a]pyridine Scaffold” (J Med Chem, 2015)
Activity calls are given as the source filed them. No cut-off for these calls is given here.

molecular target: T1, Coagulation factor X (Homo sapiens, UniProt P00742); assay: Inhibition of purified human factor 10a using Suc-Ile-Glu(gammaPip)-GlyArg-pNa-HCl as substrate measured for 5 mins by spectrophotometric assay
Outline: (§1)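 Purified human factor Xa, substrate Suc-Ile-Glu(γPip)-Gly-Arg-pNA (CS-11(32)) at 411 μM in assay. HEPES pH 8.2. Read at 405 nm for 5 min at 37 °C, duplicate wells.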

T1 sequence (P00742 41-179 limits assumed): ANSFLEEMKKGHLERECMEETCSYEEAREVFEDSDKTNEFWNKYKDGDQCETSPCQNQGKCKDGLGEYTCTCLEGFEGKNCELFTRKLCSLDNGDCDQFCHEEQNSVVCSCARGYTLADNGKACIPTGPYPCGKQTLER
T1 sequence (P00742 235-488 limits assumed): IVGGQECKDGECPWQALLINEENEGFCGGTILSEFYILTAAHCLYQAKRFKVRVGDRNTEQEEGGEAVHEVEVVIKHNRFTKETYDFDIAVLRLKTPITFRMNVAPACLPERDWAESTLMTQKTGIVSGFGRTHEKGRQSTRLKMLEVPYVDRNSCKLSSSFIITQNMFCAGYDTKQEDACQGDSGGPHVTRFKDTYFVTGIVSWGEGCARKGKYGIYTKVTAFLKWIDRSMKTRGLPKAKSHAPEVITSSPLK

Compound | IC50
N=C(N)Nc1ccc(CNc2cnc3cc(C(=O)NCCO)ccn23)cc1 | 51.6 µM

molecular target: T2, Urokinase-type plasminogen activator (Homo sapiens, UniProt P00749); assay: Slow dissociating inhibition of human uPA using pyro-Glu-Gly-Arg-pNA as substrate assessed as para-nitroaniline release from substrate measured for 5 mins by spectrophotometry based enzyme kinetics assay

Compound | inhibition
N=C(N)Nc1ccc(CNc2cnc3cc(C(=O)NC4CCCC4)ccn23)cc1 | Active
CN1CCN(CCNC(=O)c2ccn3c(NCc4ccc(NC(=N)N)cc4)cnc3c2)CC1 | Active
N=C(N)Nc1ccc(CNc2cnc3cc(C(=O)NC4CC4)ccn23)cc1 | Active
N=C(N)Nc1ccc(CNc2cnc3cc(C(=O)NCCO)ccn23)cc1 | Active
N=C(N)Nc1ccc(CNc2cnc3cc(C(=O)NCc4ccc(F)cc4)ccn23)cc1 | Active

molecular target: Tissue-type plasminogen activator (Homo sapiens, UniProt P00750); assay: Inhibition of recombinant human tPA using H-D-Ile-Pro-L-Arg-pNA-2HCl as substrate at 100 uM measured for 5 mins by spectrophotometric assay
Sequence (P00750 36-562 limits assumed): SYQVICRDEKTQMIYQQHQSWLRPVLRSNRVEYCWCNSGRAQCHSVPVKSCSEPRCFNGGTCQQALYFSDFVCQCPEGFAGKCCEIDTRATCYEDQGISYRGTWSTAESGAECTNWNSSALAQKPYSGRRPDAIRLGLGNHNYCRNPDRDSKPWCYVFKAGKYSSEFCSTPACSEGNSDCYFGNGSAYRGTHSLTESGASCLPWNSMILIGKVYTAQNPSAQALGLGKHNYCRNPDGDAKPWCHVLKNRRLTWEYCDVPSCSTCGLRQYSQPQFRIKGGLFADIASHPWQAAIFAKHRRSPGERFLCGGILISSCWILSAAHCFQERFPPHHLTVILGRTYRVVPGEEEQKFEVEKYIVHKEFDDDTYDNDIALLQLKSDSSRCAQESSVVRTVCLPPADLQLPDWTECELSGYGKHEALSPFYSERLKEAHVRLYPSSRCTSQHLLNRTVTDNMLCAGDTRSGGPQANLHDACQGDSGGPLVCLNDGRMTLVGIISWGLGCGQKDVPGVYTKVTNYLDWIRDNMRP

Compound | inhibition
N=C(N)Nc1ccc(CNc2cnc3cc(C(=O)NC4CCCC4)ccn23)cc1 | 11.2%
N=C(N)Nc1ccccc1 | 0%
N=C(N)NC(=O)c1nc(Cl)c(N)nc1N [AMILORIDE] | 1%
CN1CCN(CCNC(=O)c2ccn3c(NCc4ccc(NC(=N)N)cc4)cnc3c2)CC1 | 2.8%
N=C(N)Nc1ccc(CNc2cnc3cc(C(=O)NC4CC4)ccn23)cc1 | 0%
N=C(N)Nc1ccc(CNc2cnc3cc(C(=O)NCCO)ccn23)cc1 | 0%
N=C(N)Nc1ccc(CNc2cnc3cc(C(=O)NCc4ccc(F)cc4)ccn23)cc1 | 11.9%
N=C(N)Nc1ccc(CNc2cnc3ccccn23)cc1 | 33.6%
N=C(N)Nc1ccc(CNc2c(-c3cccnc3)nc3ccccn23)cc1 | 9.4%

molecular target: T2, Urokinase-type plasminogen activator; assay: Reversible inhibition of human uPA using pyro-Glu-Gly-Arg-pNA as substrate assessed as para-nitroaniline release from substrate measured for 5 mins by spectrophotometry based enzyme kinetics assay

Compound | inhibition
N=C(N)Nc1ccc(CNc2cnc3cc(C(=O)NC4CCCC4)ccn23)cc1 | Active
CN1CCN(CCNC(=O)c2ccn3c(NCc4ccc(NC(=N)N)cc4)cnc3c2)CC1 | Active
N=C(N)Nc1ccc(CNc2cnc3cc(C(=O)NC4CC4)ccn23)cc1 | Active
N=C(N)Nc1ccc(CNc2cnc3cc(C(=O)NCCO)ccn23)cc1 | Active
N=C(N)Nc1ccc(CNc2cnc3cc(C(=O)NCc4ccc(F)cc4)ccn23)cc1 | Active

species: Bos taurus; assay: Inhibition of bovine pancreatic trypsin using Na-benzoyl-D,L-Arg-pNA-HCl as substrate at 100 uM measured for 5 mins by spectrophotometric assay

Compound | inhibition
N=C(N)Nc1ccc(CNc2cnc3cc(C(=O)NC4CCCC4)ccn23)cc1 | 37.1%
N=C(N)Nc1ccccc1 | 38.8%
CN1CCN(CCNC(=O)c2ccn3c(NCc4ccc(NC(=N)N)cc4)cnc3c2)CC1 | 32%
N=C(N)Nc1ccc(CNc2cnc3cc(C(=O)NC4CC4)ccn23)cc1 | 46%
N=C(N)Nc1ccc(CNc2cnc3cc(C(=O)NCCO)ccn23)cc1 | 43.3%
N=C(N)Nc1ccc(CNc2cnc3cc(C(=O)NCc4ccc(F)cc4)ccn23)cc1 | 43.2%
N=C(N)Nc1ccc(CNc2c(-c3cccnc3)nc3ccccn23)cc1 | 3.3%

tested on: not listed separately; assay: Inhibition of bovine pancreatic trypsin using Nalpha-benzoyl-D,L-Arg-pNA-HCl as substrate measured for 5 mins by spectrophotometric assay; set-up: species or system Bos taurus

Compound | IC50
N=C(N)NC(=O)c1nc(Cl)c(N)nc1N [AMILORIDE] | 31.8 µM
N=C(N)Nc1ccc(CNc2cnc3ccccn23)cc1 | 115 µM

molecular target: T1, Coagulation factor X; assay: Inhibition of purified human factor 10a using Suc-Ile-Glu(yPip)-GlyArg-pNa-HCl as substrate at 100 uM measured for 5 mins by spectrophotometric assay; outline: as §1

Compound | inhibition
N=C(N)Nc1ccc(CNc2cnc3cc(C(=O)NC4CCCC4)ccn23)cc1 | 47.8%
N=C(N)Nc1ccccc1 | 0%
N=C(N)NC(=O)c1nc(Cl)c(N)nc1N [AMILORIDE] | 3.5%
CN1CCN(CCNC(=O)c2ccn3c(NCc4ccc(NC(=N)N)cc4)cnc3c2)CC1 | 12.2%
N=C(N)Nc1ccc(CNc2cnc3cc(C(=O)NC4CC4)ccn23)cc1 | 45.4%
N=C(N)Nc1ccc(CNc2cnc3cc(C(=O)NCc4ccc(F)cc4)ccn23)cc1 | 45.7%
N=C(N)Nc1ccc(CNc2cnc3ccccn23)cc1 | 42%
N=C(N)Nc1ccc(CNc2c(-c3cccnc3)nc3ccccn23)cc1 | 24.6%

molecular target: Plasminogen (Homo sapiens, UniProt P00747); assay: Inhibition of human plasma plasmin using pyroGlu-Pro-Arg-pNA-HCl as substrate at 100 uM measured for 5 mins by spectrophotometric assay; type: cell-free
Outline: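 Plasmin purified from human plasma. Substrate pyroGlu-Pro-Arg-pNA (CS-21(66), Km 400 μM) at 400 μM in assay. HEPES pH 7.0, 37 °C, absorbance at 405 nm followed for 5 min, duplicates.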

Sequence of Plasminogen (P00747 97-580 limits assumed): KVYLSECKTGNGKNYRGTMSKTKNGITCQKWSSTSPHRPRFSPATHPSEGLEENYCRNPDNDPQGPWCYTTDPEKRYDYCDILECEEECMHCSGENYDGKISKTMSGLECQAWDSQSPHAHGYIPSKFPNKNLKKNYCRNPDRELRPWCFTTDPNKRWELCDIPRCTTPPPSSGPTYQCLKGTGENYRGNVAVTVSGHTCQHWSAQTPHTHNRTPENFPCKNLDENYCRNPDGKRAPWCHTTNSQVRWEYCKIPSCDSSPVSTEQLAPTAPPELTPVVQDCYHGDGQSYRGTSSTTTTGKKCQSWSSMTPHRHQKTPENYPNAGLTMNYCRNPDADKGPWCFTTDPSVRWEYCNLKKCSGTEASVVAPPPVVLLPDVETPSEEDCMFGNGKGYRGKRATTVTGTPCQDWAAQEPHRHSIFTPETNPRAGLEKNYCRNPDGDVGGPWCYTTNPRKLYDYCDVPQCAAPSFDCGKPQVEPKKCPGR
Sequence of Plasminogen (P00747 581-810 limits assumed): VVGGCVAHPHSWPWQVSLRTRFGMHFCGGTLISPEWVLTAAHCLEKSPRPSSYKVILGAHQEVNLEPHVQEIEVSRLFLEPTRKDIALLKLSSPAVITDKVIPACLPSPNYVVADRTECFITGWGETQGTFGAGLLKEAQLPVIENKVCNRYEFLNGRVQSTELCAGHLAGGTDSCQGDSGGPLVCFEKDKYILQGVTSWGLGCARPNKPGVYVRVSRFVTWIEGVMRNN

Compound | inhibition
N=C(N)Nc1ccc(CNc2cnc3cc(C(=O)NC4CCCC4)ccn23)cc1 | 0%
N=C(N)Nc1ccccc1 | 0%
N=C(N)NC(=O)c1nc(Cl)c(N)nc1N [AMILORIDE] | 0%
CN1CCN(CCNC(=O)c2ccn3c(NCc4ccc(NC(=N)N)cc4)cnc3c2)CC1 | 0%
N=C(N)Nc1ccc(CNc2cnc3cc(C(=O)NC4CC4)ccn23)cc1 | 3.3%
N=C(N)Nc1ccc(CNc2cnc3cc(C(=O)NCCO)ccn23)cc1 | 15.6%
N=C(N)Nc1ccc(CNc2cnc3cc(C(=O)NCc4ccc(F)cc4)ccn23)cc1 | 8.3%
N=C(N)Nc1ccc(CNc2cnc3ccccn23)cc1 | 29.8%
N=C(N)Nc1ccc(CNc2c(-c3cccnc3)nc3ccccn23)cc1 | 0%

molecular target: Prothrombin (Homo sapiens, UniProt P00734); assay: Inhibition of human plasma thrombin using pyroGlu-Pro-Arg-pNA-HCl as substrate at 100 uM measured for 5 mins by spectrophotometric assay; type: cell-free
Outline: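 Thrombin from human plasma with pyroGlu-Pro-Arg-pNA (CS-21(66), Km 400 μM) at 415 μM in assay. 50 mM HEPES pH 8.2. pNA release at 405 nm over 5 min at 37 °C, in duplicate.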

Compound | inhibition
N=C(N)Nc1ccc(CNc2cnc3cc(C(=O)NC4CCCC4)ccn23)cc1 | 17.8%
N=C(N)Nc1ccccc1 | 0%
N=C(N)NC(=O)c1nc(Cl)c(N)nc1N [AMILORIDE] | 5.2%
CN1CCN(CCNC(=O)c2ccn3c(NCc4ccc(NC(=N)N)cc4)cnc3c2)CC1 | 6.6%
N=C(N)Nc1ccc(CNc2cnc3cc(C(=O)NC4CC4)ccn23)cc1 | 8%
N=C(N)Nc1ccc(CNc2cnc3cc(C(=O)NCCO)ccn23)cc1 | 4.7%
N=C(N)Nc1ccc(CNc2cnc3cc(C(=O)NCc4ccc(F)cc4)ccn23)cc1 | 19.5%
N=C(N)Nc1ccc(CNc2cnc3ccccn23)cc1 | 23%
N=C(N)Nc1ccc(CNc2c(-c3cccnc3)nc3ccccn23)cc1 | 6.6%

molecular target: T3, Coagulation factor VII (Homo sapiens) (UniProt P08709); assay: Inhibition of purified human factor 7a using MeSO2-Cha-Abu-Arg-pNA as substrate at 100 uM measured for 5 mins by spectrophotometric assay
T3 sequence (whole entry): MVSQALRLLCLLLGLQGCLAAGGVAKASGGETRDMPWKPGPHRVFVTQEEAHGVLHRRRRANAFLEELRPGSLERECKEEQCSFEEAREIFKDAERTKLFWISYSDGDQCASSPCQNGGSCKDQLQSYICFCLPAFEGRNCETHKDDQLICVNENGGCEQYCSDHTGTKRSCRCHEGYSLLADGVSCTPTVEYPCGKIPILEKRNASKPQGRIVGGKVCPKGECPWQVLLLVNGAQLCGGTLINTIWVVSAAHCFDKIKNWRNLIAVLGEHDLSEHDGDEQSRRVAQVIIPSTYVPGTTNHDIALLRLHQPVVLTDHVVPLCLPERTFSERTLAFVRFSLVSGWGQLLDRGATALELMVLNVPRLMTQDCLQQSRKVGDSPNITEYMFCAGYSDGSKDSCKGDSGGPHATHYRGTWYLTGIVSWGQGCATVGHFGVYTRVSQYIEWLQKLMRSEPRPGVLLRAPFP
Outline: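 Purified human plasma FVIIa with tissue factor (Innovin) present. MeSO2-Cha-Abu-Arg-pNA at 800 μM in assay. Buffer 50 mM HEPES pH 7.5, 100 mM NaCl, 5 mM CaCl2, 0.1% BSA.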

Compound | inhibition
N=C(N)Nc1ccc(CNc2cnc3cc(C(=O)NC4CCCC4)ccn23)cc1 | 4%
N=C(N)Nc1ccccc1 | 0%
N=C(N)NC(=O)c1nc(Cl)c(N)nc1N [AMILORIDE] | 7.4%
CN1CCN(CCNC(=O)c2ccn3c(NCc4ccc(NC(=N)N)cc4)cnc3c2)CC1 | 2%
N=C(N)Nc1ccc(CNc2cnc3cc(C(=O)NC4CC4)ccn23)cc1 | 2.6%
N=C(N)Nc1ccc(CNc2cnc3cc(C(=O)NCCO)ccn23)cc1 | 5%
N=C(N)Nc1ccc(CNc2cnc3cc(C(=O)NCc4ccc(F)cc4)ccn23)cc1 | 4.2%
N=C(N)Nc1ccc(CNc2cnc3ccccn23)cc1 | 2.5%
N=C(N)Nc1ccc(CNc2c(-c3cccnc3)nc3ccccn23)cc1 | 0%

molecular target: T2, Urokinase-type plasminogen activator; assay: Tight binding inhibition of human uPA using pyro-Glu-Gly-Arg-pNA as substrate assessed as para-nitroaniline release from substrate measured for 5 mins by spectrophotometry based enzyme kinetics assay

Compound | inhibition
N=C(N)Nc1ccc(CNc2cnc3cc(C(=O)NC4CCCC4)ccn23)cc1 | Active
CN1CCN(CCNC(=O)c2ccn3c(NCc4ccc(NC(=N)N)cc4)cnc3c2)CC1 | Active
N=C(N)Nc1ccc(CNc2cnc3cc(C(=O)NC4CC4)ccn23)cc1 | Active
N=C(N)Nc1ccc(CNc2cnc3cc(C(=O)NCCO)ccn23)cc1 | Active
N=C(N)Nc1ccc(CNc2cnc3cc(C(=O)NCc4ccc(F)cc4)ccn23)cc1 | Active

molecular target: T2, Urokinase-type plasminogen activator; assay: Inhibition of human uPA using pyro-Glu-Gly-Arg-pNA as substrate assessed as para-nitroaniline release from substrate measured for 5 mins by spectrophotometric assay

Compound | IC50
N=C(N)Nc1ccc(CNc2cnc3cc(C(=O)NC4CCCC4)ccn23)cc1 | 0.174 µM
N=C(N)Nc1ccc(CNc2c(C3CCNCC3)nc3ccccn23)cc1 | 250 µM
N=C(N)Nc1ccc(CNc2c(Cc3ccccc3)nc3ccccn23)cc1 | 30.2 µM
N=C(N)Nc1ccc(CCNc2cnc3ccccn23)cc1 | 19.4 µM
CCCCNC(=O)c1ccc2nc(-c3cccnc3)c(NCc3ccc(NC(=N)N)cc3)n2c1 | 60.8 µM
CCc1nc2ccccn2c1NCc1ccc(NC(=N)N)cc1 | 48.5 µM
N=C(N)Nc1ccc(CNc2c(-c3ccccc3)nc3ccccn23)cc1 | 30.1 µM
NC[C@H]1CC[C@H](Nc2cnc3ccccn23)CC1 | 500 µM
N=C(N)Nc1ccc(CNc2c(-c3cccnc3)nc3ccc(F)cn23)cc1 | 57.6 µM
COC(=O)c1ccn2c(NCc3ccc(NC(=N)N)cc3)c(-c3cccnc3)nc2c1 | 15 µM
CN1CCN(CCNC(=O)c2ccn3c(NCc4ccc(NC(=N)N)cc4)cnc3c2)CC1 | 0.404 µM
N=C(N)Nc1ccc(CNc2cnc3cc(C(=O)NC4CC4)ccn23)cc1 | 0.184 µM
N=C(N)Nc1ccc(CNc2cnc3cc(C(=O)NCCO)ccn23)cc1 | 0.366 µM
N=C(N)Nc1ccc(CNc2cnc3cc(C(=O)NCc4ccc(F)cc4)ccn23)cc1 | 0.254 µM
N=C(N)Nc1ccc(CNc2cnc3ccccn23)cc1 | 9.04 µM
N=C(N)Nc1ccc(CNc2c(-c3cccnc3)nc3ccccn23)cc1 | 250 µM

molecular target: Plasma kallikrein (Homo sapiens, UniProt P03952); assay: Inhibition of human plasma kallikrein using D-Pro-Phe-Arg-pNA-2HCl as substrate at 100 uM measured for 5 mins by spectrophotometric assay; type: cell-free
Outline: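 Human plasma kallikrein, chromogenic substrate CS-31(02) (Km 269 μM) at 269 μM in assay. 50 mM HEPES at pH 7.4. Absorbance at 405 nm over 5 min at 37 °C, duplicates.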

Sequence of Plasma kallikrein (P03952 20-390 limits assumed): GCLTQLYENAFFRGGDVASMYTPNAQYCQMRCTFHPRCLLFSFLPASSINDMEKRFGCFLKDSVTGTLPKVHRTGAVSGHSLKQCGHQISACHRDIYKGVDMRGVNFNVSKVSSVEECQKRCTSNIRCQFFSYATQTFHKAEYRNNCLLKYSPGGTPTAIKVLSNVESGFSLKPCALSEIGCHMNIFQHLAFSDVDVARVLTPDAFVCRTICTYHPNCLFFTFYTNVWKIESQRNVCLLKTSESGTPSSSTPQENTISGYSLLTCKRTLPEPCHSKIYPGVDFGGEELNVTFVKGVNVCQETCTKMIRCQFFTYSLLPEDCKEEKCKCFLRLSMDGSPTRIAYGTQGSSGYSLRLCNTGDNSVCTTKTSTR
Sequence of Plasma kallikrein (P03952 391-638 limits assumed): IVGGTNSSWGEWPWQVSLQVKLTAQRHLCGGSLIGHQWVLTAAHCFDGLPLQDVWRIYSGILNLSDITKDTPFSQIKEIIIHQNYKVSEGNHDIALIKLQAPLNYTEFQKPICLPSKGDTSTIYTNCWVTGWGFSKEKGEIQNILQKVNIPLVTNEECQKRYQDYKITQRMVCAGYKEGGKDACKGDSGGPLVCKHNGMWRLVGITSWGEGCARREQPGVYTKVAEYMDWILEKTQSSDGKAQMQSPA

Compound | inhibition
N=C(N)Nc1ccc(CNc2cnc3cc(C(=O)NC4CCCC4)ccn23)cc1 | 0%
N=C(N)Nc1ccccc1 | 0%
N=C(N)NC(=O)c1nc(Cl)c(N)nc1N [AMILORIDE] | 0%
CN1CCN(CCNC(=O)c2ccn3c(NCc4ccc(NC(=N)N)cc4)cnc3c2)CC1 | 0%
N=C(N)Nc1ccc(CNc2cnc3cc(C(=O)NC4CC4)ccn23)cc1 | 0%
N=C(N)Nc1ccc(CNc2cnc3cc(C(=O)NCCO)ccn23)cc1 | 0%
N=C(N)Nc1ccc(CNc2cnc3cc(C(=O)NCc4ccc(F)cc4)ccn23)cc1 | 0%
N=C(N)Nc1ccc(CNc2cnc3ccccn23)cc1 | 39.4%
N=C(N)Nc1ccc(CNc2c(-c3cccnc3)nc3ccccn23)cc1 | 0%
